Test results taken from ChEMBL document CHEMBL3243986, “Synthesis and analgetic activity of some 5-aryl-2azabicyclo[3.2.1]octanes” (J Med Chem, 1978).
The source made the active and inactive calls.

Tested on: Mus musculus
Assay: Analgesic activity in po dosed CD-1 mouse assessed as inhibition of phenylquinone-induced writhing administered 15 to 90 mins prior challenge measured 5 mins post challenge
Format: functional
Conditions: CD-1, po
Procedure, shortened: (§1)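 Male CD-1 mice, 18–24 g, five per group, dosed 15, 30, 60 or 90 min before phenyl-p-benzoquinone (0.125% in 5% aqueous ethanol); vehicle controls. Writhes were counted over 10 min, starting 5 min after challenge. For dose–response, ten mice per dose were tested at the peak time, with four doses plus control, randomized. Result given as % inhibition of writhes; ED50 by computer linear regression.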

SMILES | ED50
Br.Oc1cccc(C23CCC(C2)N(CCc2ccccc2)CC3)c1 (racemic) | 60.9 mg/kg
Br.CC(=O)Oc1cccc(C23CCC(C2)N(CCc2ccccc2)CC3)c1 (racemic) | 15.2 mg/kg
Br.CC(=O)Oc1cccc(C23CCC(C2)N(CCc2cccs2)CC3)c1 (racemic) | 64 mg/kg

Tested on: Mus musculus
Assay: Toxicity in sc dosed CD-1 mouse assessed as overt effects
Format: organism-based
Conditions: in vivo

SMILES | Activity
Br.Oc1ccc(CCN2CCC3(c4cccc(O)c4)CCC2C3)cc1 (racemic) | Toxic

Tested on: Mus musculus
Assay: Analgesic activity in sc dosed CD-1 mouse assessed as delay in response to noxious heat stimuli measured after 15 to 60 mins post dosing by D'Amour-Smith tail-flick method
Format: functional
Conditions: CD-1, Tail
Procedure, shortened: (§2)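 Male CD-1 mice, ten per group, held in a plexiglass restrainer; an intense light beam served as the noxious heat stimulus, and tail-flick latency was recorded automatically. Two baseline readings were taken, unstable animals were excluded, and a cutoff was set. Dosing was sc, with vehicle at 10 mL/kg. Tests ran at 15, 30, 45 and 60 min, then at the peak time for at least three doses. Response past cutoff counted as analgesia; ED50 by linear regression.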

SMILES | ED50
Br.Oc1cccc(C23CCC(C2)N(CCc2ccc(Cl)c(Cl)c2)CC3)c1 (racemic) | 2.73 mg/kg
Br.Oc1cccc(C23CCC(C2)N(CCc2cccc(Cl)c2)CC3)c1 (racemic) | 5.46 mg/kg
Br.Oc1cccc(C23CCC(C2)N(CCc2ccc(Cl)cc2)CC3)c1 (racemic) | 7.32 mg/kg
Br.Oc1cccc(C23CCC(C2)N(CCc2ccccc2)CC3)c1 (racemic) | 6.45 mg/kg
Br.Oc1cccc(C23CCC(C2)N(Cc2ccco2)CC3)c1 (racemic) | 10 mg/kg
Br.COc1cccc(C23CCC(C2)N(CCc2ccccc2)CC3)c1 (racemic) | 13 mg/kg
Br.CCCCN1CCC2(c3cccc(OC)c3)CCC1C2 (racemic) | 9.71 mg/kg
Br.CCN1CCC2(c3cccc(OC)c3)CCC1C2 (racemic) | 17.7 mg/kg
Br.Cc1ccc(CCN2CCC3(c4cccc(O)c4)CCC2C3)cc1 (racemic) | 8.54 mg/kg
Br.Oc1ccc(CCN2CCC3(c4cccc(O)c4)CCC2C3)cc1 (racemic) | 25 mg/kg
Br.Oc1cccc(C23CCC(C2)N(CCc2cccs2)CC3)c1 (racemic) | 11 mg/kg
Br.CC(=O)Oc1cccc(C23CCC(C2)N(CCc2ccccc2)CC3)c1 (racemic) | 2.82 mg/kg
Br.CC(=O)Oc1cccc(C23CCC(C2)N(CCc2cccs2)CC3)c1 (racemic) | ≤ 3.8 mg/kg
CC(C)=CCN1CC[C@]2(C)c3cc(O)ccc3C[C@H]1[C@H]2C [(+)-PENTAZOCINE] | 14.6 mg/kg

Tested on: Mus musculus
Assay: Toxicity in sc dosed CD-1 mouse assessed as physical dependence liability by infusion test
Format: organism-based
Conditions: in vivo

SMILES | Activity
Br.Oc1cccc(C23CCC(C2)N(CCc2ccccc2)CC3)c1 (racemic) | Non-toxic

Tested on: Mus musculus
Assay: Analgesic activity in CD-1 mouse assessed as delay in response to noxious heat stimuli at 25 mg/kg, sc measured after 15 to 60 mins post dosing by D'Amour-Smith tail-flick method relative to control
Format: functional
Conditions: route subcutaneous
Procedure, shortened: as §2

SMILES | Activity
Br.CC(C)=CCN1CCC2(c3cccc(O)c3)CCC1C2 (racemic) | 20%
Br.Oc1cccc(C23CCC(C2)N(CC2CC2)CC3)c1 (racemic) | 30%
Br.CCCCCN1CCC2(c3cccc(O)c3)CCC1C2 (racemic) | 20%
Br.CCCCN1CCC2(c3cccc(O)c3)CCC1C2 (racemic) | 30%
Br.CCCN1CCC2(c3cccc(O)c3)CCC1C2 (racemic) | 20%
Br.CCN1CCC2(c3cccc(O)c3)CCC1C2 (racemic) | 30%
Br.CN1CCC2(c3cccc(O)c3)CCC1C2 (racemic) | 40%
Br.CCCCCN1CCC2(c3cccc(OC)c3)CCC1C2 (racemic) | 40%
Br.CCCN1CCC2(c3cccc(OC)c3)CCC1C2 (racemic) | 40%
Br.COc1cccc(C23CCC(C2)N(C)CC3)c1 (racemic) | 10%
Br.CC(=O)Oc1cccc(C23CCC(C2)N(C)CC3)c1 (racemic) | 14%

Tested on: Mus musculus
Assay: Inhibition of morphine-induced mania in CD-1 mouse assessed as inhibition of stereotypic activity at 10 mg/kg, sc measured after 15 to 30 mins
Format: functional
Conditions: not given
Procedure, shortened: (§3)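 Male mice, 18–30 g, two pairs per group, dosed randomly. Controls received morphine sulfate 25 mg/kg sc; test groups received morphine plus compound. Animals were watched for 15–30 min for stereotyped increase in motor activity, and blocking of this behaviour was scored positive. For dose range, ED50 by linear regression.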

SMILES | inhibition
Br.Oc1cccc(C23CCC(C2)N(CCc2ccc(Cl)c(Cl)c2)CC3)c1 (racemic) | inactive
Br.CC(C)=CCN1CCC2(c3cccc(O)c3)CCC1C2 (racemic) | inactive
Br.CCCN1CCC2(c3cccc(O)c3)CCC1C2 (racemic) | inactive
Br.CCN1CCC2(c3cccc(O)c3)CCC1C2 (racemic) | inactive
Br.CCCCCN1CCC2(c3cccc(OC)c3)CCC1C2 (racemic) | inactive
Br.CCCCN1CCC2(c3cccc(OC)c3)CCC1C2 (racemic) | inactive
Br.CC(=O)Oc1cccc(C23CCC(C2)N(CCc2ccccc2)CC3)c1 (racemic) | inactive

Same assay, conditions: CD-1, sc, route subcutaneous

SMILES | inhibition in vivo at 10 mg/kg
Br.Oc1cccc(C23CCC(C2)N(CCc2cccc(Cl)c2)CC3)c1 (racemic) | 20%
Br.Oc1cccc(C23CCC(C2)N(CCc2ccc(Cl)cc2)CC3)c1 (racemic) | 50%
Br.Oc1cccc(C23CCC(C2)N(CC2CC2)CC3)c1 (racemic) | 20%
Br.CCCCN1CCC2(c3cccc(O)c3)CCC1C2 (racemic) | 40%
Br.CCN1CCC2(c3cccc(OC)c3)CCC1C2 (racemic) | 10%
Br.Oc1ccc(CCN2CCC3(c4cccc(O)c4)CCC2C3)cc1 (racemic) | 20%

Tested on: Mus musculus
Assay: Analgesic activity in po dosed CD-1 mouse assessed as delay in response to noxious heat stimuli measured after 15 to 60 mins post dosing by D'Amour-Smith tail-flick method
Format: functional
Conditions: CD-1, Tail

SMILES | ED50
Br.CC(=O)Oc1cccc(C23CCC(C2)N(CCc2ccccc2)CC3)c1 (racemic) | 35 mg/kg

Tested on: Mus musculus
Assay: Analgesic activity in sc dosed CD-1 mouse assessed as inhibition of phenylquinone-induced writhing administered 15 to 90 mins prior challenge measured 5 mins post challenge
Format: functional
Conditions: CD-1, sc
Procedure, shortened: as §1

SMILES | ED50
Br.Oc1cccc(C23CCC(C2)N(CCc2ccc(Cl)c(Cl)c2)CC3)c1 (racemic) | 0.75 mg/kg
Br.Oc1cccc(C23CCC(C2)N(CCc2cccc(Cl)c2)CC3)c1 (racemic) | 0.46 mg/kg
Br.Oc1cccc(C23CCC(C2)N(CCc2ccc(Cl)cc2)CC3)c1 (racemic) | 0.42 mg/kg
Br.Oc1cccc(C23CCC(C2)N(CCc2ccccc2)CC3)c1 (racemic) | 0.68 mg/kg
Br.O=C(CCCN1CCC2(c3cccc(O)c3)CCC1C2)c1ccc(F)cc1 (racemic) | 0.35 mg/kg
Br.Oc1cccc(C23CCC(C2)N(Cc2ccco2)CC3)c1 (racemic) | 22.7 mg/kg
Br.CC(C)=CCN1CCC2(c3cccc(O)c3)CCC1C2 (racemic) | 25 mg/kg
Br.Oc1cccc(C23CCC(C2)N(CC2CC2)CC3)c1 (racemic) | 5.44 mg/kg
Br.CCCCCN1CCC2(c3cccc(O)c3)CCC1C2 (racemic) | 8.34 mg/kg
Br.CCCCN1CCC2(c3cccc(O)c3)CCC1C2 (racemic) | 8.66 mg/kg
Br.CCCN1CCC2(c3cccc(O)c3)CCC1C2 (racemic) | 8.79 mg/kg
Br.CN1CCC2(c3cccc(O)c3)CCC1C2 (racemic) | 10 mg/kg
Br.COc1cccc(C23CCC(C2)N(CCc2ccccc2)CC3)c1 (racemic) | 5.99 mg/kg
Br.COc1cccc(C23CCC(C2)N(CCCC(=O)c2ccc(F)cc2)CC3)c1 (racemic) | 0.85 mg/kg
Br.CCCCCN1CCC2(c3cccc(OC)c3)CCC1C2 (racemic) | 5.77 mg/kg
Br.CCCCN1CCC2(c3cccc(OC)c3)CCC1C2 (racemic) | 4.87 mg/kg
Br.CCCN1CCC2(c3cccc(OC)c3)CCC1C2 (racemic) | 7.4 mg/kg
Br.CCN1CCC2(c3cccc(OC)c3)CCC1C2 (racemic) | 11.9 mg/kg
Br.COc1cccc(C23CCC(C2)N(C)CC3)c1 (racemic) | 6.96 mg/kg
Br.Cc1ccc(CCN2CCC3(c4cccc(O)c4)CCC2C3)cc1 (racemic) | 0.58 mg/kg
Br.Oc1ccc(CCN2CCC3(c4cccc(O)c4)CCC2C3)cc1 (racemic) | 2.08 mg/kg
Br.Oc1cccc(C23CCC(C2)N(CCc2cccs2)CC3)c1 (racemic) | 0.72 mg/kg
Br.CC(=O)Oc1cccc(C23CCC(C2)N(C)CC3)c1 (racemic) | 14.1 mg/kg
Br.CC(=O)Oc1cccc(C23CCC(C2)N(CCc2ccccc2)CC3)c1 (racemic) | 1 mg/kg
Br.CC(=O)Oc1cccc(C23CCC(C2)N(CCc2cccs2)CC3)c1 (racemic) | 0.95 mg/kg
CC(C)=CCN1CC[C@]2(C)c3cc(O)ccc3C[C@H]1[C@H]2C [(+)-PENTAZOCINE] | 2.4 mg/kg
CN1CC[C@]23c4c5ccc(O)c4O[C@H]2[C@@H](O)C=C[C@H]3[C@H]1C5 [MORPHINE] | 0.68 mg/kg

Tested on: Mus musculus
Assay: Analgesic activity in CD-1 mouse assessed as delay in response to noxious heat stimuli at 2 mg/kg, sc measured after 15 to 60 mins post dosing by D'Amour-Smith tail-flick method relative to control
Format: functional
Conditions: route subcutaneous
Procedure, shortened: as §2

SMILES | Activity
Br.O=C(CCCN1CCC2(c3cccc(O)c3)CCC1C2)c1ccc(F)cc1 (racemic) | 40%
Br.COc1cccc(C23CCC(C2)N(CCCC(=O)c2ccc(F)cc2)CC3)c1 (racemic) | 10%

Tested on: Mus musculus
Assay: Inhibition of morphine-induced mania in sc dosed CD-1 mouse assessed as inhibition of stereotypic activity measured after 15 to 30 mins
Format: functional
Conditions: not given
Procedure, shortened: as §3

SMILES | ED50
Br.COc1cccc(C23CCC(C2)N(CCc2ccccc2)CC3)c1 (racemic) | Active

Same assay, conditions: CD-1, sc

SMILES | ED50
Br.Oc1cccc(C23CCC(C2)N(CCc2ccccc2)CC3)c1 (racemic) | 1.06 mg/kg
Br.O=C(CCCN1CCC2(c3cccc(O)c3)CCC1C2)c1ccc(F)cc1 (racemic) | 2.01 mg/kg
Br.Oc1cccc(C23CCC(C2)N(Cc2ccco2)CC3)c1 (racemic) | 3.7 mg/kg
Br.CCCCCN1CCC2(c3cccc(O)c3)CCC1C2 (racemic) | 4.31 mg/kg
Br.COc1cccc(C23CCC(C2)N(CCCC(=O)c2ccc(F)cc2)CC3)c1 (racemic) | 3.7 mg/kg
Br.CCCN1CCC2(c3cccc(OC)c3)CCC1C2 (racemic) | 8.3 mg/kg
Br.COc1cccc(C23CCC(C2)N(C)CC3)c1 (racemic) | 50 mg/kg
Br.Cc1ccc(CCN2CCC3(c4cccc(O)c4)CCC2C3)cc1 (racemic) | ≤ 10 mg/kg
Br.Oc1cccc(C23CCC(C2)N(CCc2cccs2)CC3)c1 (racemic) | 10 mg/kg
Br.CC(=O)Oc1cccc(C23CCC(C2)N(C)CC3)c1 (racemic) | 16 mg/kg
CC(C)=CCN1CC[C@]2(C)c3cc(O)ccc3C[C@H]1[C@H]2C [(+)-PENTAZOCINE] | 13.8 mg/kg
C=CCN1CC[C@]23c4c5ccc(O)c4O[C@H]2[C@@H](O)C=C[C@H]3[C@H]1C5 [NALORPHINE] | 0.43 mg/kg

Tested on: Mus musculus
Assay: Analgesic activity in CD-1 mouse assessed as inhibition of phenylquinone-induced writhing at 10 mg/kg, sc administered 15 to 90 mins prior challenge measured 5 mins post challenge
Format: functional
Conditions: CD-1, sc, route subcutaneous
Procedure, shortened: as §1

SMILES | inhibition in vivo at 10 mg/kg
Br.CCN1CCC2(c3cccc(O)c3)CCC1C2 (racemic) | 41%
